Only some compounds are listed: those with a hit (about 2.3% of all), similar ones and a draw of the others.
TRPC4 agonist – activators of mouse TRPC4 channel. Q9QUQ5. HEK293 TRPC4beta/mu-opioid, Fluo4 calcium fluorescence; stronger effect = higher value. B-score at 10 µM. 310,000 compounds, 0.49% hits. AID 2237;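 active = B-score above 5 SD of library B-scores, and initial fluorescence ratio not above library mean plus 5 SD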;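 note: positive B-score marks a calcium rise read as TRPC4 activation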
Target sequence (Q9QUQ5 whole entry, looked up): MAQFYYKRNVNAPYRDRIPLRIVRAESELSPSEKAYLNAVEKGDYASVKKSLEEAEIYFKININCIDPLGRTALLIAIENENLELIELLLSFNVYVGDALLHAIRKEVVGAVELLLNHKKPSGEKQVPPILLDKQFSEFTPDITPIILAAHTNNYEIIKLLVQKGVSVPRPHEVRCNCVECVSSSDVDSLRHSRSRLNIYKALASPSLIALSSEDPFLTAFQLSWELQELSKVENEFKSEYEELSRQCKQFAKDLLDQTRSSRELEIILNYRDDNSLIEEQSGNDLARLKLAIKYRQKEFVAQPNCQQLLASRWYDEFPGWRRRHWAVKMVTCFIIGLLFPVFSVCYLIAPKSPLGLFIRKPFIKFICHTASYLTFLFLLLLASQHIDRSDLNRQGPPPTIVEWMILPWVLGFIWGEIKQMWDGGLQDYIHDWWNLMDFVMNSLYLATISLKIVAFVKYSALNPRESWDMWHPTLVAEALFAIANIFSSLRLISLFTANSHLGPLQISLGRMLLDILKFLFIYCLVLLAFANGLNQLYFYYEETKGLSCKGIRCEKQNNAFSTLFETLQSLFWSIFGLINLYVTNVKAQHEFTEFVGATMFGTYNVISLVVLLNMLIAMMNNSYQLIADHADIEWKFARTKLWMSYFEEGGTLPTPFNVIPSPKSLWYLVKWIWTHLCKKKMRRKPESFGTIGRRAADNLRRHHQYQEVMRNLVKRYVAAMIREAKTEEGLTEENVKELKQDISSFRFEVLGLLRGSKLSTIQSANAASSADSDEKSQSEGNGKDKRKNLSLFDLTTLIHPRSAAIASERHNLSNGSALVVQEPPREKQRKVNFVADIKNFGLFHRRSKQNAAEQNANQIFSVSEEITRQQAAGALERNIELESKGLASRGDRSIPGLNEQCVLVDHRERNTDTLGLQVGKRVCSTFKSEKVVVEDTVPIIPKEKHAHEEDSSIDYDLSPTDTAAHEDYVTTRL
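Incubation: 45 min room-temperature Fluo4 loading, 110 s read / System: HEK293 cells stably co-expressing mouse TRPC4beta and mu-opioid receptor / Signal: Fluo4 fluorescence, kinetic / Control set: buffer (low) and maximal DAMGO (high) / Measure: integrated baseline-normalised fluorescence ratio, converted to per-well B score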
TRPC6 inh – inhibitors of mouse TRPC6 channel. Q61143. AID 2553. HEK293-TRPC6, membrane potential dye, ACh-evoked depolarization; stronger effect = lower value. B-score at 10 µM. 310,000 compounds, 1.1% hits;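 active = B-score under library mean minus 3 SD, initial fluorescence not abnormally high, positive integrated signal ratio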;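 note: B-score derived from integrated fluorescence ratio over the kinetic read; more negative B-score means stronger inhibition of depolarization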
TRPC4 block – blocks the mouse TRPC4 cation channel; Q9QUQ5; 300,000 compounds, 0.39% hits; AID 2247; B-score at 10 µM; HEK293 TRPC4beta/mu-opioid, DAMGO-evoked Fluo4 calcium flux; stronger effect = lower value;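 active = B-score over 3 SD under the library average, no early fluorescence shift, positive overall ratio signal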
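Assay system: HEK293 cells with stable TRPC4beta plus mu-opioid receptor expression; Probe or stimulus: DAMGO in two steps, submaximal then maximal; Dosing: single-point compound dosing; Measured by: Fluo4 calcium-dye fluorescence, kinetic read; Read-out basis: B score from integrated Fluo4 fluorescence ratio.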
TRPC4 potent – allosterically enhances the mouse TRPC4 cation channel; B-score at 10 µM; AID 2227; HEK293 TRPC4beta/mu-opioid, DAMGO EC20, Fluo-4 Ca2+ flux; stronger effect = higher value; 310,000 compounds, 0.42% hits;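 active = B-score of calcium response area above 5 SD of library B-scores, with initial fluorescence ratio within 5 SD of library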;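 note: B-score of integrated fluorescence ratio over time as area under calcium response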
TRPC6 activator – activates the mouse TRPC6 cation channel; B-score at 10 µM; Q61143; 310,000 compounds, 0.13% hits; HEK293-TRPC6 membrane potential dye fluorescence; stronger effect = higher value;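 active = B-score of the integrated fluorescence ratio above library mean plus 3 SD, and starting fluorescence ratio within library mean plus 5 SD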;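 note: higher score means more depolarization so channel activation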
TRPC4 sel inh 2 – second selectivity test of TRPC6 inhibitors: effect on mouse TRPC4. shares compounds with TRPC6 inh. HEK293 TRPC4/MOR, membrane potential dye fluorescence; channel activated by saturating DAMGO dose. inhibition, % at 10 µM. 920 compounds, 42% hits;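 active = compounds whose fluorescence signal differed from control wells by over 3 SD, either direction, in both duplicate plates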
TRPC4 spec – tests whether TRPC6 inhibitors also affect mouse TRPC4. shares compounds with TRPC6 inh. HEK293 TRPC4/mu-opioid, membrane potential fluorescence. activity change, negative = inhibition, % at 10 µM. 920 compounds, 61% hits;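 active = rise or fall in signal beyond 3 SD of buffer-only wells in both replicate plates, either sign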;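 note: integrated kinetic ratio of fluorescence range over baseline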
HEK293 MPD ctr 2-1 – second counter-screen for TRPC6 inhibitors: parental HEK293 cells. shares compounds with TRPC6 inh. parental HEK293 membrane potential dye fluorescence; maximal acetylcholine challenge after compound addition. signal change vs control, % at 10 µM. 920 compounds, 31% hits. AID 2779;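 active = membrane potential signal moving either way by over 3 SD of the maximum-effect control, in both duplicate plates, meaning non-specific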
HEK293 MPD ctr-1 – parental HEK293 nonspecific activity of TRPC6 inhibitors; shares compounds with TRPC6 inh; AID 2780; 920 compounds, 60% hits; parental HEK293 membrane potential dye fluorescence; membrane potential signal change, % at 10 µM;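 active = membrane potential signal shifting up or down by more than 3 SD of buffer-only wells, on both duplicate plates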
HEK293 MPD ctr-2 – parental HEK293 nonspecific activity of TRPC6 modulators | shares compounds with TRPC6 inh | membrane potential dye fluorescence | membrane potential signal change, % at 10 µM | 2,400 compounds, 51% hits;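 active = membrane potential signal moves up or down beyond 5 SD from buffer-only wells, on both duplicate plates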
HEK293 MPD ctr 2-2 – parental HEK293 nonspecific activity of TRPC6 modulators, second screen. shares compounds with TRPC6 inh. membrane potential dye fluorescence; after compound, maximal acetylcholine stimulation. inhibition, % at 10 µM. 2,400 compounds, 14% hits;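 active = membrane potential signal drops by more than 5 SD from the mean control signal, in both duplicate plates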;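 note: plate controls were acetylcholine ECmax control wells for no effect and buffer only wells for full effect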
TRPC4/MOR mod – mouse TRPC4 off-target activity of TRPC6 modulators; 2,400 compounds, 69% hits; HEK293 TRPC4/mu-opioid, membrane potential fluorescence; shares compounds with TRPC6 inh; percent change from control (negative = decrease, positive = increase), % at 10 µM;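 active = membrane potential signal moved up or down beyond 5 SD of buffer control wells, in both duplicate plates, actives on both sides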;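 note: plate controls were assay buffer wells for no effect and DAMGO maximal-effect wells for full effect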
TRPC4/MOR inh 2 – mouse TRPC4 off-target activity of TRPC6 modulators, second screen | inhibition, % at 10 µM | HEK293 TRPC4/mu-opioid, membrane potential dye fluorescence; stimulated with maximal-effect DAMGO | 2,400 compounds, 55% hits | shares compounds with TRPC6 inh;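 active = drop in membrane potential signal beyond 5 SD of the control wells in both duplicate plates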;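 note: TRPC4 counter screen for TRPC6 hits run under conditions tuned for TRPC6 not TRPC4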
TRPC6 block conf – mouse TRPC6 inhibitor confirmation. inhibition, % at 10 µM. HEK293-TRPC6, membrane potential dye, ACh-evoked depolarization. 3,300 compounds, 43% hits. AID 488960. shares compounds with TRPC6 inh;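 active = fluorescence ratio falls more than 5 SD below the full-stimulation control mean, in both duplicate runs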;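 note: integrated fluorescence ratio of peak minus minimum over baseline after agonist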
TRPC6 act confirm – confirmation of mouse TRPC6 activators. 2,800 compounds, 11% hits. shares compounds with TRPC6 inh. HEK293-TRPC6 membrane potential dye fluorescence, FDSS. activation, % at 10 µM. AID 488961;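 active = ratio signal rise beyond 5 SD above unstimulated control wells' mean, seen in both duplicate runs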;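 note: plate controls were buffer EC0 wells for no effect and acetylcholine ECmax response for full effect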
Starred values were filed as active, the others as inactive; i = inactive.

SMILES	TRPC4 agonist	TRPC6 inh	TRPC4 block	TRPC4 potent	TRPC6 activator	others
CCC(C)n1c(=N)c(C#N)cc2c(=O)n3cc(C)ccc3nc21 (stereo not given)	i	-6.9*	i	i	i	HEK293 MPD ctr-2=i;HEK293 MPD ctr 2-2=i;TRPC4/MOR mod=i;TRPC4/MOR inh 2=i;TRPC6 block conf=i;TRPC6 act confirm=i
NS(=O)(=O)c1ccc(CCNCc2cc(Cl)ccc2OCc2ccccc2)cc1	i	i	i	i	i
CCCN1C2CCCC1CC(NC(=O)Nc1cccc(C(C)=O)c1)C2 (stereo not given)	i	-6.1*	i	i	i	HEK293 MPD ctr-2=i;HEK293 MPD ctr 2-2=i;TRPC4/MOR mod=i;TRPC4/MOR inh 2=i;TRPC6 block conf=i
Cc1ccc(Nc2nc(NCCO)c3ccccc3n2)cc1C	i	-6.5*	i	i	i	HEK293 MPD ctr-2=i;HEK293 MPD ctr 2-2=77%*;TRPC4/MOR mod=-16%*;TRPC4/MOR inh 2=86%*;TRPC6 block conf=79%*;TRPC6 act confirm=i
CN(C)CCNc1c2c(nc3ccccc13)CCC2	i	-9.1*	i	i	i	HEK293 MPD ctr-2=-202%*;HEK293 MPD ctr 2-2=110%*;TRPC4/MOR mod=-36%*;TRPC4/MOR inh 2=77%*;TRPC6 block conf=74%*;TRPC6 act confirm=i
COc1ccc(-c2cc(=O)oc3c(C)c(O)c(CN(C)C)cc23)cc1	i	i	i	i	i
CCOC(=O)c1cc(C)sc1NC(=O)CSC1=NCCS1	i	i	i	i	i
Cc1ccc(-c2nc3ccccn3c2NCc2ccc3c(c2)OCO3)cc1	i	-5.5*	i	i	i	HEK293 MPD ctr-2=i;HEK293 MPD ctr 2-2=i;TRPC4/MOR mod=-19%*;TRPC4/MOR inh 2=69%*;TRPC6 block conf=44%*;TRPC6 act confirm=i
COc1ccc(-n2cnnc2SCc2csc(-c3ccccc3)n2)cc1	i	-5.2*	i	i	i	HEK293 MPD ctr-2=i;HEK293 MPD ctr 2-2=i;TRPC4/MOR mod=14%*;TRPC4/MOR inh 2=i;TRPC6 block conf=43%*
COc1ccc(-c2cc(C(=O)O)c3c(C)nn(-c4ccccn4)c3n2)cc1	i	i	i	i	i
COc1ccc(N=Nc2ccc(O)c3ncccc23)cc1	i	i	i	i	i
CN(C(=O)c1nn(C)c2c1CS(=O)(=O)c1ccccc1-2)c1cccc(Cl)c1	i	-5.6*	i	i	i	HEK293 MPD ctr-2=98%*;HEK293 MPD ctr 2-2=i;TRPC4/MOR mod=21%*;TRPC4/MOR inh 2=i;TRPC6 block conf=50%*
CCC(=O)N/N=C/c1ccc(-c2ccc([N+](=O)[O-])cc2)o1	i	i	i	i	i
Cc1ccccc1OCC(=O)NCCCNC(=O)c1cccnc1	i	i	i	i	i
CN(CC(=O)Nc1cccc(F)c1)C(=O)c1ccc(NC2CC2)c([N+](=O)[O-])c1	i	i	i	i	i
CC(=O)Nc1ccc(C(=O)OCCC(C)C)cc1	i	-6.8*	i	i	i	TRPC4 sel inh 2=i;TRPC4 spec=i;HEK293 MPD ctr 2-1=i;HEK293 MPD ctr-1=i;TRPC6 block conf=i;TRPC6 act confirm=i

Screening results (PubChem BioAssay)
